Results as given in ChEMBL document CHEMBL1153829, “Exploiting chemical libraries, structure, and genomics in the search for kinase inhibitors” (Science, 1998).
Active and inactive are the calls of the source. The rule behind the calls is not given here.

Experiments:
Saccharomyces cerevisiae [1] = assay: Induction of PGM2 gene expression in delta snq2, delta pdr5 and delta erg6 knock out yeast YRP1 at 25 µM after 2 hrs by high-density oligonucleotide array; assay type: functional, organism-based; conditions: 25 M
Outline: (§1)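 Drug-sensitized yeast strain grown to late logarithmic phase, then exposed to 25 μM inhibitor for 2 h. Polyadenylated mRNA was isolated and converted to biotin-labeled cRNA, which was hybridized to a set of four arrays carrying over 260,000 25-nucleotide oligomers. Transcripts changing more than twofold were scored, from triplicate hybridizations in each of two independent experiments.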

Saccharomyces cerevisiae [2] = assay: Decrease in RPL26B mRNA level in delta snq2, delta pdr5 and delta erg6 knock out yeast YRP1 at 25 µM after 2 hrs by high-density oligonucleotide array; assay type: functional
Outline: (§2)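 Drug-sensitized S. cerevisiae cultures grown to late logarithmic phase, then exposed to 25 μM inhibitor for 2 h. Polyadenylated mRNA isolated, converted to biotin-labeled cRNA and hybridized to a set of four high-density arrays carrying more than 260,000 25-nucleotide oligomers. Transcripts scored as changed when they shifted more than twofold in triplicate hybridizations for each of two independent experiments.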

Saccharomyces cerevisiae [3] = assay: Effect on YER037w gene expression in delta snq2, delta pdr5 and delta erg6 knock out yeast YRP1 bearing cdc28-4 mutant allele assessed as change in mRNA level at 25 µM after 2 hrs by high-density oligonucleotide array; assay type: functional, organism-based
Saccharomyces cerevisiae [4] = assay: Upregulation of YDL223c gene expression in delta snq2, delta pdr5 and delta erg6 knock out yeast YRP1 at 25 µM after 2 hrs by high-density oligonucleotide array; assay type: functional, organism-based; conditions: 25 M; outline: as §1
Saccharomyces cerevisiae [5] = assay: Downregulation of CLB1 mRNA expression in delta snq2, delta pdr5 and delta erg6 knock out yeast YRP1 at 25 µM after 2 hrs by high-density oligonucleotide array; assay type: functional, organism-based; conditions: 25 M; outline: as §2
[6] = Induction of microtubule […]
Saccharomyces cerevisiae [7] = assay: Growth inhibition of delta snq2, delta pdr5 and delta erg6 knock out yeast YRP1 after 2 hrs; assay type: functional
Nucleic Acid = assay: Induction of condensation of DNA; assay type: nucleic-acid assay

Row | Structure (SMILES) | Activity (Saccharomyces cerevisiae [1]) | fold change (FC) (Saccharomyces cerevisiae [2]) | Activity (Saccharomyces cerevisiae [3]) | Activity (Saccharomyces cerevisiae [4]) | Activity (Saccharomyces cerevisiae [5]) | Activity [6] | GI50 (Saccharomyces cerevisiae [7]) [µM] | Activity (Nucleic Acid)
1 | CN1CC[C@H](c2c(O)cc(O)c3c(=O)cc(-c4ccccc4Cl)oc23)[C@H](O)C1 [ALVOCIDIB] | Active | 3 | Active | Active | Active | – | – | –
2 | CC(C)n1cnc2/c(=N/c3cccc(Cl)c3)nc(NCCO)[nH]c21 | Active | 3 | Active | Active | Active | Active | 30 | Active
